{"data": "Measurements gathered from unrelated publications", "target": "LIM domain kinase 1 (LIMK1, Homo sapiens, UniProt P53667)"}
{"SMILES": "Nc1ncc2c(n1)-c1c([nH]c3ccc(C#CC4CC4)cc13)CCCC2", "observed": "binding", "method": "competition with immobilised ligand", "tested at": "1 µM", "remaining binding": "96%"}
{"SMILES": "Cc1c(NC(=O)c2cc(C(N)=O)nc3cc(F)ccc23)c(C(F)(F)F)nn1Cc1ccc(C#N)cc1", "observed": "cell-free assay", "method": "competition with immobilised ligand", "tested at": "1 µM", "remaining binding": "78%"}
{"SMILES": "O=C(c1ccc(Nc2nccc(-c3cc4ccccc4s3)n2)cc1)N1CCC(N2CCCC2)CC1", "observed": "binding", "method": "competition with immobilised ligand", "tested at": "1 µM", "remaining binding": "20%"}
{"SMILES": "COc1ncc2cc3ccccc3nc2c1C#N", "observed": "cell-free assay", "method": "competition with immobilised ligand", "tested at": "5 µM", "remaining binding": "98%"}
{"SMILES": "CNCc1ccccc1-c1csc([C@@H](C)Nc2nc(C)nc3cc(OC)c(OC)cc23)c1", "observed": "cell-free assay", "method": "competition with immobilised ligand", "tested at": "1 µM", "remaining binding": "99%"}
{"SMILES": "C[C@@H](c1ccc(-n2cnc3c(N)ncnc32)cc1)N1CCc2nn(C)c(Cc3ccccc3)c2C1=O", "observed": "binding", "method": "competition with immobilised ligand", "tested at": "0.1 µM", "remaining binding": "65%"}
{"SMILES": "O=C(NCCCN1CCOCC1)c1ccc(Nc2ncc(Cl)c(-c3ccc(Cl)s3)n2)cc1", "observed": "binding", "method": "competition with immobilised ligand", "tested at": "1 µM", "remaining binding": "83%"}
{"SMILES": "C[C@H]1CCN(c2nccc(-c3cnn4ncccc34)n2)C1", "observed": "binding", "tested at": "1 µM", "remaining binding": "91%"}
{"SMILES": "CC(=O)N1CCC(c2ccc(C(=O)NC(=N)N)cc2C(F)(F)F)CC1", "observed": "cell-free assay", "method": "competition with immobilised ligand", "tested at": "1 µM", "remaining binding": "100%"}
{"SMILES": "CCN1CCN(Cc2ccc(C(=O)Nc3ccc(C)c(Oc4ccc5c(c4)CC(=O)N5)c3)cc2C(F)(F)F)CC1", "observed": "binding", "method": "competition with immobilised ligand", "tested at": "1 µM", "remaining binding": "100%"}
{"SMILES": "COCCOc1nc(-c2ccc(Cl)nc2)nc2c1CN(C(=O)c1ncn3ccccc13)CC2", "observed": "cell-free assay", "method": "competition with immobilised ligand", "tested at": "0.1 µM", "remaining binding": "100%"}
{"SMILES": "CN(C)c1ncc(F)c(-c2cnn3ncccc23)n1", "observed": "binding", "tested at": "1 µM", "remaining binding": "89%"}
{"SMILES": "O=C(NCCCN1CCOCC1)c1ccc(Nc2nccc(-c3cc4ccccc4s3)n2)cc1", "observed": "binding", "method": "competition with immobilised ligand", "tested at": "1 µM", "remaining binding": "53%"}
{"SMILES": "COc1cnc(Nc2cccc(S(N)(=O)=O)c2)nc1N1CCN(c2ccccc2)C(=O)C1", "observed": "binding", "method": "competition with immobilised ligand", "tested at": "1 µM", "remaining binding": "100%"}
{"SMILES": "CS(=O)(=O)N1CCCC(NC(=O)[C@H](CCC2CCCCC2)NC(=O)c2ccc(CNC(=O)c3cnc4ccccn34)cc2)C1 (stereo partly drawn)", "observed": "cell-free assay", "method": "competition with immobilised ligand", "tested at": "0.1 µM", "remaining binding": "75%"}
{"SMILES": "CC1CCCN1c1nccc(-c2cnn3ncccc23)n1 (stereo not drawn)", "observed": "binding", "tested at": "1 µM", "remaining binding": "100%"}
{"SMILES": "O=C(NCC1CCOCC1)c1n[nH]cc1NC(=O)c1c(F)cccc1F", "observed": "binding", "method": "competition with immobilised ligand", "tested at": "1 µM", "remaining binding": "100%"}
{"SMILES": "F[C@@H]1CCN(c2nccc(-c3cnn4ncccc34)n2)C1", "observed": "binding", "tested at": "1 µM", "remaining binding": "89%"}
{"SMILES": "FC(F)(F)Oc1cccc(-c2cnc3ccc(-c4ccncc4)nn23)c1", "observed": "cell-free assay", "method": "competition with immobilised ligand", "tested at": "5 µM", "remaining binding": "81%"}
{"SMILES": "CCC(=O)N[C@H]1CC[C@@H](C(=O)N(C)c2ccc(-c3nc4ccccc4o3)cc2)C1", "observed": "cell-free assay", "method": "competition with immobilised ligand", "tested at": "1 µM", "remaining binding": "86%"}
{"SMILES": "N[C@@H]1CCN(c2nccc(-c3cnn4ncccc34)n2)C1", "observed": "binding", "tested at": "1 µM", "remaining binding": "73%"}
